Activity calls are given as the source filed them. The calls are words filed in the database; no cut-off is given here.
Columns and labels:
[1] = Cytotoxicity against human hematopoietic stem cells assessed as reduction of cell viability after 24 hrs by Annexin V-Fluorescein isothiocyanate and 7-aminoactinomycin D staining; format: cell-based
MV4-11 [2] = assay: Cytotoxicity against human MV411 cells after 24 hrs by Annexin V-Fluorescein isothiocyanate and 7-aminoactinomycin D staining; format: functional; conditions: MV4-11, 24 h, read-out: LD50 (the source's name)
Outline: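 MV4-11 human AML cells (ATCC) seeded at 300,000 cells/mL in IMDM with 10% FBS. Cells exposed to at least 4 concentrations for 24 hours. Stained with Annexin V-FITC and 7-AAD, then run on flow cytometry (BD LSRII) 15 minutes later. Viable cells gated as Annexin V-negative/7-AAD-negative and expressed as percent of untreated control.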

MV4-11 [3] = assay: Cytotoxicity against human MV411 cells assessed as reduction of cell viability at 20 uM after 2 hrs by Annexin V-Fluorescein isothiocyanate and 7-aminoactinomycin D staining; format: functional, cell-based
Outline: (§1)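 MV4-11 cells (ATCC) seeded at 300,000 cells/mL in IMDM with 10% FBS and exposed to compound for the stated time in time-course runs. Cells stained with Annexin V-FITC plus 7-AAD and read by flow cytometry 15 minutes later. Viability is the Annexin V-negative/7-AAD-negative fraction, expressed relative to untreated control.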

MV4-11 [4] = assay: Cytotoxicity against human MV411 cells assessed as reduction of cell viability at 20 uM after 30 mins by Annexin V-Fluorescein isothiocyanate and 7-aminoactinomycin D staining; format: functional; outline: as §1
MV4-11 [5] = assay: Cytotoxicity against human MV411 cells assessed as reduction of cell viability at 10 uM after 24 hrs by Annexin V-Fluorescein isothiocyanate and 7-aminoactinomycin D staining; format: functional, cell-based; outline: as §1
MV4-11 [6] = assay: Cytotoxicity against human MV411 cells assessed as reduction of cell viability at 5 uM after 24 hrs by Annexin V-Fluorescein isothiocyanate and 7-aminoactinomycin D staining; format: functional, cell-based; outline: as §1
MV4-11 [7] = assay: Cytotoxicity against human MV411 cells assessed as reduction of cell viability at 10 uM after 2 hrs by Annexin V-Fluorescein isothiocyanate and 7-aminoactinomycin D staining; format: functional, cell-based; outline: as §1
MV4-11 [8] = assay: Cytotoxicity against human MV411 cells assessed as reduction of cell viability at 5 uM after 30 mins by Annexin V-Fluorescein isothiocyanate and 7-aminoactinomycin D staining; format: functional; outline: as §1
MV4-11 [9] = assay: Cytotoxicity against human MV411 cells assessed as reduction of cell viability at 10 uM after 30 mins by Annexin V-Fluorescein isothiocyanate and 7-aminoactinomycin D staining; format: functional, cell-based; outline: as §1
MV4-11 [10] = assay: Cytotoxicity against human MV411 cells assessed as reduction of cell viability at 5 uM after 1 to 2 hrs by Annexin V-Fluorescein isothiocyanate and 7-aminoactinomycin D staining; format: functional, cell-based; outline: as §1

Row | SMILES | Activity [1] | CC50 (MV4-11 [2]) [µM] | also measured
1 | CCn1sc(=O)n(Cc2ccc(CN)cc2)c1=O.Cl | Non-toxic | 15.5 | –
2 | Cn1sc(=O)n(Cc2ccccc2)c1=O | Non-toxic | 4.01 | Activity (MV4-11 [3]): Active
3 | CCCn1sc(=O)n(Cc2ccccc2)c1=O | Non-toxic | 11.6 | –
4 | C=CCn1sc(=O)n(Cc2ccccc2)c1=O | Non-toxic | 9.2 | Activity (MV4-11 [4]): 50%; Activity (MV4-11 [3]): Active; Activity (MV4-11 [5]): Active; Activity (MV4-11 [6]): inactive
5 | O=c1sn(CCBr)c(=O)n1Cc1ccccc1 | Non-toxic | 3.5 | Activity (MV4-11 [7]): Active; Activity (MV4-11 [8]): 50%
6 | C=CCn1sc(=O)n(Cc2ccc(CN)cc2)c1=O.Cl | Non-toxic | 6.7 | –
7 | O=C([O-])c1ccc(Cn2c(=O)sn(CCCl)c2=O)cc1.[Na+] | Non-toxic | > 20 | –
8 | Cl.NCc1cccc(Cn2c(=O)sn(CCCl)c2=O)c1 | Non-toxic | 4.4 | –
9 | Cl.NCc1ccc(Cn2c(=O)sn(CCCl)c2=O)cc1 | Non-toxic | 3.01 | –
10 | CCn1sc(=O)n(Cc2ccccc2)c1=O [KRM-7777] | Non-toxic | 9.21 | –
11 | O=c1sn(CCCl)c(=O)n1Cc1ccccc1 | Non-toxic | 2.03 | Activity (MV4-11 [9]): Active; Activity (MV4-11 [10]): Active
12 | Cl.NCc1ccc(Cn2c(=O)sn(CCBr)c2=O)cc1 | Non-toxic | 4.51 | –
